High-throughput results from PubChem.
In the library only some 4.5% were active in any assay of this set; here they are far more common.
RGS4 act: potentiators or activators of RGS4; HEK293 M3R/inducible RGS4, carbachol calcium flux Fluo4; stronger effect = lower value; B-score at 10 µM; 310,000 tested, 0.92% active; AID 463111;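 active = B-score of the integrated calcium signal more than 4 SD below the library mean, with starting fluorescence not abnormally high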;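 note: negative B-score means reduced calcium response which marks RGS4 activation or potentiation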
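Assay system: HEK293 FlpIn-TREx cells, stable M3R, doxycycline-inducible RGS4 / Probe or stimulus: carbachol, ECmax concentration / Times: overnight RGS4 induction, 30 min dye load 37 °C, 20 min compound RT / Signal: kinetic calcium fluorescence imaging with Fluo4-AM dye, 2 µM / Measure: Agonist-evoked peak-minus-minimum fluorescence over baseline, integrated ratio, B score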
MrgX1 agonist: human MrgX1 receptor agonism, primary screen | MrgX1-HEK293 cells, Fluo-4 calcium fluorescence, agonist mode; stronger effect = higher value | B-score at 10 µM | 310,000 tested, 0.44% active;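 active = calcium response B-score plate-corrected fluorescence ratio at least 3 library SD, with starting fluorescence B-score inside 5 SD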
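Assay system: stable human MrgX1 HEK293 cell line. Quantity: 15,000 cells per well. Schedule: cells plated overnight, dye loaded 0.5 h 37 °C, 0.5 h room temperature. Detection: Fluo-4 NW calcium-flux fluorescence, kinetic read. Read-out basis: peak-minus-minimum fluorescence over baseline, converted to B scores. Control set: positive and negative control wells on each plate.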
RGS4 block: inhibitors of human RGS4. P49798. HEK293 M3R/RGS4 inducible, Fluo-4 calcium flux; stronger effect = higher value; triggered by carbachol at its EC20. B-score at 10 µM. 310,000 tested, 0.45% active;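 active = B-score, a plate-corrected calcium signal, over three deviations above library mean, with baseline fluorescence within five deviations of library mean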;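 note: RGS4 expression induced by doxycycline in cells with stable M3 receptor; B-score is computed from the integrated fluorescence ratio over baseline after carbachol; higher B-score means a larger calcium signal and so more RGS4 inhibition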
Target sequence (P49798 whole entry, looked up): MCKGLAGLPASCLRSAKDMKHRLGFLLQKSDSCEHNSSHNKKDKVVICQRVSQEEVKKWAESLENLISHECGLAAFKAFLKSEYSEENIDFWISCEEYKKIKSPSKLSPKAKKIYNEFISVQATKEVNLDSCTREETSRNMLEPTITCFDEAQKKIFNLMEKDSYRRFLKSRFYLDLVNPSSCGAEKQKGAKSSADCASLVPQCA
MrgX1 antag: human MrgX1 receptor antagonism, primary screen | B-score at 10 µM | MRGX1-HEK293 calcium flux, Fluo-4, BAM8-22 antagonism; stronger effect = lower value | 310,000 tested, 1.3% active | Q96LB2;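 active = calcium-response B-score plate-corrected more than 3 library SD below zero, starting fluorescence within 5 deviations, no agonist response on first addition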;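 note: peak minus trough fluorescence over baseline after final BAM8-22 challenge near maximal dose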
MrgX1 PAM: human MrgX1 positive allosteric modulation, primary screen; AID 588675; 310,000 tested, 0.63% active; Q96LB2; B-score at 10 µM; MrgX1-HEK293, Fluo-4 calcium flux, FDSS; stronger effect = higher value;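 active = plate-corrected calcium response at least 3 library SD above typical, normal starting fluorescence, not activating the receptor alone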;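 note: compound read alongside a low EC10 to EC30 dose of BAM8-22 agonist; peak minus trough fluorescence over baseline measured at the second addition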
PHOSPHO1 inh: blocks human PHOSPHO1 phosphatase activity | Q8TCT1 | recombinant PHOSPHO1, absorbance phosphatase assay | inhibition, % at 13.3 µM | 290,000 tested, 1.1% active; in the data active = inhibition above about 60%
Target sequence (Q8TCT1 whole entry, looked up): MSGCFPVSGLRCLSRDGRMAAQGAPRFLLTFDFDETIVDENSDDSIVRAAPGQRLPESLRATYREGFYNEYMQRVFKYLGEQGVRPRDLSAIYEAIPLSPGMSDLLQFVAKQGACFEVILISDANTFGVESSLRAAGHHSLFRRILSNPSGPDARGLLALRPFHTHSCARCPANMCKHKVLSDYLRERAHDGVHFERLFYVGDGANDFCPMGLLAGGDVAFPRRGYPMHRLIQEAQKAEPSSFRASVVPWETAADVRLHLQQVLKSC
MrgX1 allo conf: reconfirmed allosteric activator of human MrgX1 receptor. shares compounds with MrgX1 PAM. MrgX1-HEK293, Fluo-4 calcium fluorescence, FDSS. activation (ratio percentage), % at 10 µM. 1,200 tested, 13% active;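 active = ratio at least 3 SD above the weak peptide control, stable starting fluorescence, no direct agonism earlier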;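 note: compound followed by low BAM8-22 agonist challenge near EC20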
MrgX1 antag conf: confirmation of human MrgX1 receptor antagonists; shares compounds with MrgX1 antag; MrgX1-HEK293, BAM8-22 calcium flux, Fluo-4; stronger effect = lower value; remaining BAM8-22 calcium response % of control (stronger effect = lower value), % at 10 µM; 2,300 tested, 19% active;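 active = remaining agonist calcium response no higher than 100% minus 3 SD of agonist-only control wells, with starting fluorescence near control levels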;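 note: agonist BAM8-22 given at a near maximal EC90 to ECmax level; peak minus minimum fluorescence divided by baseline after agonist addition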
HEK293 Ca flux: counter-screen for MrgX1 antagonists: effect in parental HEK293 cells. shares compounds with MrgX1 antag. Fluo-4 calcium fluorescence, FDSS. fluorescence ratio F(max-min)/F0 at 10 µM. 4,000 tested, 2% active. AID 624111;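 active = duplicate-averaged calcium fluorescence ratio at least three times the standard deviation of buffer wells, a nonspecific response in parental cells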
HEK293 Ca counter: counter-screen for MrgX1 allosteric activators: effect in parental HEK293 cells. shares compounds with MrgX1 antag. parental HEK293 calcium flux, Fluo-4 fluorescence ratio; stronger effect = higher value. fluorescence ratio F(max-min)/F0 at 10 µM. 4,000 tested, 0.4% active;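 active = calcium fluorescence ratio, averaged over duplicates, at least 3 SD of the buffer-well ratio, meaning a nonspecific response in receptor-free cells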;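 note: untransfected parental HEK293 lacking MrgX1 used as counterscreen for MrgX1 allosteric activators; fluorescence change taken during the second addition on a kinetic imager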
HEK293 Ca cntr2: MrgX1 activator counter-screen hit in parental HEK293 cells; AID 624115; 4,000 tested, 8.7% active; Fluo-4 calcium fluorescence (FDSS); stronger effect = higher value; shares compounds with MrgX1 antag; fluorescence ratio F(max-min)/F0 at 10 µM;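 active = calcium fluorescence ratio at least three times the spread of buffer wells, meaning a non-specific response in parental cells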
An asterisk follows results filed as active.

Results for COC(=O)C1=C(C(=O)OC)[C@@H]2N(Cc3ccccc3)c3ccccc3[C@@]23C[C@@H](C(=O)OC)N(C(=O)COCc2ccccc2)C3=N1 ?
RGS4 act: inactive; MrgX1 agonist: inactive; RGS4 block: inactive; MrgX1 antag: inactive; MrgX1 PAM: inactive; PHOSPHO1 inh: -4

Results for CCOC(=O)C1CCCN(C(=O)c2sc3nc(-c4ccc(F)cc4)cn3c2C)C1 (stereo not drawn) ?
RGS4 act: inactive; MrgX1 agonist: inactive; RGS4 block: inactive; MrgX1 antag: inactive; MrgX1 PAM: 7.3*; PHOSPHO1 inh: 29; MrgX1 allo conf: 14%*; HEK293 Ca flux: inactive; HEK293 Ca counter: inactive; HEK293 Ca cntr2: inactive

Results for CCn1c(SCCC(=O)Nc2ccccc2)nnc1-c1ccc(OC)cc1 ?
RGS4 act: inactive; MrgX1 agonist: inactive; RGS4 block: inactive; MrgX1 antag: inactive; MrgX1 PAM: inactive; PHOSPHO1 inh: 15

How did Cc1cc(C=C2C(=O)c3ccccc3C2=O)c(C)n1-c1ccc(C(=O)O)cc1 do in these assays?
RGS4 act: inactive; MrgX1 agonist: inactive; RGS4 block: inactive; MrgX1 antag: inactive; MrgX1 PAM: inactive; PHOSPHO1 inh: -97

Results for Cc1cc(OCC(=O)Nc2ccccc2N2CCCCC2)ccc1C(C)C ?
RGS4 act: inactive; MrgX1 agonist: inactive; RGS4 block: inactive; MrgX1 antag: inactive; MrgX1 PAM: 6.9*; MrgX1 allo conf: inactive; HEK293 Ca flux: inactive; HEK293 Ca counter: inactive; HEK293 Ca cntr2: inactive

How did O=C(COc1cccnc1[N+](=O)[O-])Nc1ccc2c(c1)OC(F)(F)O2 do in these assays?
RGS4 act: inactive; MrgX1 agonist: inactive; RGS4 block: inactive; MrgX1 antag: inactive; MrgX1 PAM: inactive; PHOSPHO1 inh: -2

How did COc1ccccc1NC(=O)c1ccccc1NS(C)(=O)=O do in these assays?
RGS4 act: inactive; MrgX1 agonist: inactive; RGS4 block: inactive; MrgX1 antag: inactive; MrgX1 PAM: 11*; PHOSPHO1 inh: 4; MrgX1 allo conf: inactive; HEK293 Ca flux: inactive; HEK293 Ca counter: inactive; HEK293 Ca cntr2: inactive

Results for COc1c2c(c(C)c3c1C(=O)OC3)O[C@@]1(C)CC[C@@]3(O)C(C)(C)OC(=O)CC[C@]3(C)[C@H]1C2 ?
RGS4 act: inactive; MrgX1 agonist: inactive; RGS4 block: inactive; MrgX1 antag: inactive; MrgX1 PAM: inactive; PHOSPHO1 inh: 27

What do the screens show for `CN1C(=O)CCC(CCC(=O)O)(c2ccccc2O)C1=O` (stereo not drawn)?
RGS4 act: inactive; MrgX1 agonist: inactive; RGS4 block: inactive; MrgX1 antag: inactive; MrgX1 PAM: inactive; PHOSPHO1 inh: 1

Results for Cc1nc2ccccc2cc1OCc1ccccc1 ?
RGS4 act: inactive; MrgX1 agonist: inactive; RGS4 block: inactive; MrgX1 antag: inactive; MrgX1 PAM: 6.6*; PHOSPHO1 inh: 42; MrgX1 allo conf: inactive; HEK293 Ca flux: inactive; HEK293 Ca counter: inactive; HEK293 Ca cntr2: inactive

What do the screens show for `Cc1cccc(NS(=O)(=O)c2c(C)nc3scc(C)n3c2=O)c1`?
RGS4 act: inactive; MrgX1 agonist: inactive; RGS4 block: inactive; MrgX1 antag: inactive; MrgX1 PAM: 21*; PHOSPHO1 inh: 44; MrgX1 allo conf: inactive; HEK293 Ca flux: inactive; HEK293 Ca counter: inactive; HEK293 Ca cntr2: inactive

What do the screens show for `CCS(=O)(=O)N1CCC2(CC1)OCCN2S(=O)(=O)c1ccc(C)cc1`?
RGS4 act: inactive; MrgX1 agonist: inactive; RGS4 block: inactive; MrgX1 antag: inactive; MrgX1 PAM: inactive

Results for COC(=O)c1ccc(N/C=C\C(=O)c2ccc3c(c2)OCO3)cc1 ?
RGS4 act: inactive; MrgX1 agonist: inactive; RGS4 block: inactive; MrgX1 antag: inactive; MrgX1 PAM: inactive; PHOSPHO1 inh: 30

What do the screens show for `O=C(CN1CCN(S(=O)(=O)N2CCOCC2)CC1)Nc1cc(Cl)ccc1Cl`?
RGS4 act: inactive; MrgX1 agonist: inactive; RGS4 block: inactive; MrgX1 antag: inactive; MrgX1 PAM: inactive; PHOSPHO1 inh: 42

What do the screens show for `COCc1cc(Sc2ccc(Cl)cc2)nc(C)n1`?
RGS4 act: inactive; MrgX1 agonist: inactive; RGS4 block: inactive; MrgX1 antag: inactive; MrgX1 PAM: 8.4*; PHOSPHO1 inh: -22; MrgX1 allo conf: inactive; HEK293 Ca flux: inactive; HEK293 Ca counter: inactive; HEK293 Ca cntr2: inactive

What do the screens show for `COc1cccc(-c2c(C(=O)N/N=C(\C)c3ccco3)nnn2-c2nonc2N)c1`?
RGS4 act: inactive; MrgX1 agonist: inactive; RGS4 block: inactive; MrgX1 antag: inactive; MrgX1 PAM: inactive; PHOSPHO1 inh: 22

How did O=C(/C=C\N1CCOCC1)c1ccc(Br)cc1 do in these assays?
RGS4 act: inactive; MrgX1 agonist: inactive; RGS4 block: inactive; MrgX1 antag: inactive; MrgX1 PAM: inactive

Results for COc1cc(CNCc2cccs2)ccc1OCc1cccs1 ?
RGS4 act: inactive; MrgX1 agonist: inactive; RGS4 block: inactive; MrgX1 antag: inactive; MrgX1 PAM: inactive; PHOSPHO1 inh: 15

Results for Clc1ccccc1Nc1nnc(-c2ccncc2)s1 ?
RGS4 act: inactive; MrgX1 agonist: inactive; RGS4 block: inactive; MrgX1 antag: inactive; MrgX1 PAM: 9.6*; PHOSPHO1 inh: -32; MrgX1 allo conf: inactive; HEK293 Ca flux: inactive; HEK293 Ca counter: inactive; HEK293 Ca cntr2: inactive

How did O=C(NCc1ccccn1)c1cc(Cl)ccc1OCc1ccccc1 do in these assays?
RGS4 act: inactive; MrgX1 agonist: inactive; RGS4 block: inactive; MrgX1 antag: inactive; MrgX1 PAM: 6.9*; PHOSPHO1 inh: 43; MrgX1 allo conf: inactive; HEK293 Ca flux: inactive; HEK293 Ca counter: inactive; HEK293 Ca cntr2: inactive
